Results reported in ChEMBL document CHEMBL1955800, “Synthesis and biological validation of novel pyrazole derivatives with anticancer activity guided by 3D-QSAR analysis” (Bioorg Med Chem, 2012).

Key:
[1] = test system: NCI-H23; test: Growth inhibition of human NCI-H23 cells after 48 hrs by MTS assay; assay type: functional, cell-based; conditions: NCI-H23, 48 h
Method in brief: (§1)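 Seeded at 5 × 10³ cells/well in F12K (A549) or RPMI 1640 (NCI-H23) with 10% FBS, 37 °C, 5% CO₂, 3 h, then exposed 48 h to compounds at final 100–0.2 µM (10 mM DMSO stocks, 1% DMSO constant). MTS reagent added and incubated at 37 °C. Formazan from metabolically active cells measured, growth relative to untreated control, IC50 derived.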

[2] = test system: NCI-H23; test: Antiproliferative activity against human NCI-H23 cells after 48 hrs by BrdU assay; assay type: functional, cell-based; conditions: NCI-H23, 48 h
Method in brief: (§2)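 Seeded at 5 × 10³ cells/well in RPMI 1640 + 10% FBS, 37 °C, 5% CO₂, 3 h. Compounds from 10 mM DMSO stocks, final 100–0.2 µM with 1% DMSO, 48 h. BrdU (final 10 µM) added for 3 h, then cells fixed and DNA denatured 30 min rt, ELISA absorbance read. DNA synthesis reduction relative to untreated cells, IC50 by curve fit.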

[3] = test system: A549; test: Antiproliferative activity against human A549 cells after 48 hrs by BrdU assay; assay type: functional, cell-based; conditions: A549, 48 h; method in brief: as §2
[4] = test system: A549; test: Growth inhibition of human A549 cells after 48 hrs by MTS assay; assay type: functional, cell-based; conditions: A549, 48 h; method in brief: as §1
[5] = Solubility of the compound in DMSO; assay type: physicochemical

Structure (SMILES)	IC50 [1]	IC50 [2]	IC50 [3]	IC50 ([4]; read-out: IC50)	IC50 ([4]; read-out: pIC50 (converted))	solubility [5]
O=C(N/N=C/c1cccc(O)c1O)c1cc(-c2ccc(Cl)cc2)nn1Cc1ccc(Cl)nc1	3.35 µM	0.57 µM	0.7 µM	5.2 µM	5.25 µM	–
CC(C)(C)c1ccc(Cn2nc(-c3ccc(Cl)cc3)cc2C(=O)N/N=C/c2cccc(O)c2O)cc1	3.91 µM	0.3 µM	0.4 µM	7.8 µM	7.76 µM	–
O=C(N/N=C/c1ccc(F)cc1F)c1cc(-c2ccc(Cl)cc2)nn1Cc1ccc(Cl)nc1	13.5 µM	7.86 µM	9.05 µM	16 µM	15.8 µM	–
CC(C)(C)c1ccc(Cn2nc(-c3ccc(Cl)cc3)cc2C(=O)N/N=C/c2ccc(F)cc2F)cc1	> 100 µM	21.9 µM	> 100 µM	> 100 µM	> 100 µM	–
N#Cc1ccc(/C=N/NC(=O)c2cc(-c3ccc(Cl)cc3)nn2Cc2ccc(Cl)nc2)cc1	> 100 µM	> 100 µM	> 100 µM	> 100 µM	> 100 µM	Insoluble
N=C(NO)c1cc(-c2ccc(Cl)cc2)nn1Cc1ccc(Cl)nc1	44.4 µM	27.9 µM	38.3 µM	50.5 µM	50.1 µM	–
CC(C)(C)c1ccc(Cn2nc(-c3ccc(Cl)cc3)cc2C(=N)NO)cc1	16.5 µM	12.3 µM	17 µM	17.7 µM	17.8 µM	–
CC(C)(C)c1ccc(Cn2nc(-c3ccc(Cl)cc3)cc2/C(N)=N/OC(=O)c2cccc(O)c2O)cc1	21.9 µM	15.6 µM	26.8 µM	83.2 µM	83.2 µM	–
CC(C)(C)c1ccc(Cn2nc(-c3ccc(Cl)cc3)cc2-c2noc(-c3cccc(O)c3O)n2)cc1	> 100 µM	0.36 µM	1.54 µM	> 100 µM	> 100 µM	–
O=C(N/N=C/c1ccccc1O)c1cc(-c2ccc(Cl)cc2)nn1Cc1ccc(Cl)nc1	3.04 µM	0.27 µM	–	–	–	–
